19 compounds from PubChem BioAssay can be followed below.

Active and inactive are the calls of the source.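 The calls were made as follows, unless noted: active = viability at or below 30% in both replicate assays; inconclusive = viability at or below 30% in just one of the two assays; inactive = the rest.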

A short description of experiment [1]: reduced viability of SK-BR-3 breast cancer cells – cell-based, 24 h, human, pilot screen (AID 572;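 active = viability at or below 10% of carrier control in both of two separate runs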;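 also: compound exposure lasted between 18 and 24 h rather than exactly 24 h; 100% = carrier-treated control wells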). The following applies: SK-BR-3 viability, CellTiter-Glo luminescence, at 10 µM, stronger effect = lower value. Background: ATP-based viability assays read luminescence as a measure of living cells.
Experiment [2] is described as follows: HUVEC growth inhibition – cell-based, human, primary screen (AID 575).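 Also: 100% = median of untreated cell wells with 0.1% DMSO on each plate.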 Particulars: HUVEC proliferation, CellTiter-Glo luminescence, 72 h; at 10 µM; stronger effect = lower value. The procedure, abridged:
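Test system – primary HUVEC, no more than 12 passages · Dosing – one dose, 10 µM final, 0.1% DMSO · Times – 72 h treatment at 37 °C · Measured by – ATP-based CellTiter-Glo luminescent read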

A short description of experiment [3]: H69AR cell proliferation blockers – human, duplicate replicates, primary screen (AID 580;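 active = viability at or under a set limit in both replicates, limit being median viability minus 3 SD, cut at about 48% in these data, passing the limit was not always enough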;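 also: 100% = mean luminescence of untreated wells and 0% = no signal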). Particulars: H69AR lung tumor cells viability, ATP luminescence, 72 h; at 10 µM; stronger effect = lower value.
Experiment [4] in a line: MRP1 drug-resistance reversers in H69AR cells – cell-based, doxorubicin co-treatment, pilot screen (AID 601;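 active = viability loss from added drug above about 55%, and viability with drug at most 40%, in both replicates, limit read from the data, passing the limit was not always enough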). Particulars: CellTiter-Glo, 72 h, at 10 µM; for differential viability (reversal): stronger effect = higher value.
Experiment [5] is described as follows: yeast transport mutant growth inhibition pilot in 384-well plates, post-Golgi transport modulator project (AID 636; in the data active = inhibition above about 31%). Particulars: absorbance 615 nm, about 18 h, stronger effect = higher value.
A short description of experiment [6]: growth suppression of yeast trafficking mutant, preliminary HTS, modulators of trafficking downstream of Golgi apparatus project, 1536-format plate, OD 615 nm (AID 637; in the data active = inhibition above about 30%). Particulars: yeast transport mutant growth, absorbance 615 nm, 18 h; stronger effect = higher value.
The mark [7] stands for this setting: H69AR cells + 2 uM doxorubicin, measured here: viability with 2 uM doxorubicin, stronger effect = lower value.
[8] abbreviates: H69AR cells, compound alone cytotoxicity.

As usually defined, the viability is a read-out of living cells in per cent, often relative to untreated cells. As usually defined, the inhibition is the drop in the measured response relative to a control, in per cent. On to `COc1cc(C(=O)NCC(=O)OCC(=O)c2ccc[nH]2)cc(OC)c1OC`, for which the viability in experiment [1] is 76% (inactive); in experiment [2] it was 101% (inactive); in experiment [3], 91.5% (inactive); in experiment [4] (setting [7]), 95.3%; in experiment [4] (setting [8]), 91.5%. Besides, in experiment [4] (H69AR cells + 2 uM doxorubicin), the differential viability (reversal) is -3.86% (inactive). Besides, the inhibition was -4.38% (inactive) in experiment [5] and -0.55% (inactive) in experiment [6].
In the case of `COC(=O)c1ccccc1NC(=O)C1CC=CCC1C(=O)O` (configuration not stated), the viability in experiment [1] is 117% (inactive); in experiment [2] it was 99.7% (inactive); in experiment [3] it was 84.8% (inactive); in experiment [4] (setting [7]), 83.3%; in experiment [4] (setting [8]), 84.8%. Also, in experiment [4] (H69AR cells + 2 uM doxorubicin), the differential viability (reversal) was 1.5% (inactive). The inhibition is -9.73% (inactive) in experiment [5] and -0.81% (inactive) in experiment [6].
`COc1cc(C(=O)OC(C)CN2CCCC2)cc(OC)c1OC` (configuration not stated): the viability is 99% (inactive) in experiment [1]; 98.1% (inactive) in experiment [2]; 108% (inactive) in experiment [3]; 97% in experiment [4] (setting [7]); 108% in experiment [4] (setting [8]). In experiment [4] (H69AR cells + 2 uM doxorubicin), the differential viability (reversal) is 11.5% (inactive). Moreover, the figures for the inhibition in experiment [5] and in experiment [6] were -3.65% (inactive) and 0.55% (inactive), respectively.
`N#CCC(=O)N1CCn2c1nc1ccccc12`: the viability in experiment [1] is 99% (inactive); in experiment [2], 95% (inactive); in experiment [3], 87.7% (inactive); in experiment [4] (setting [7]) it was 88.5%; in experiment [4] (setting [8]), 87.7%. Besides, in experiment [4] (H69AR cells + 2 uM doxorubicin), the differential viability (reversal) is -0.78% (inactive). In addition, the inhibition in experiment [5] is 0.13% (inactive); in experiment [6], 0.33% (inactive).
As to `COc1ccccc1NC(=O)NCc1ccc2c(c1)OCO2`, the viability in experiment [1] is 87% (inactive); in experiment [2], 101% (inactive); in experiment [3], 93% (inactive); in experiment [4] (setting [7]) it was 94.4%; in experiment [4] (setting [8]) it was 93%. Besides, the differential viability (reversal) in experiment [4] (H69AR cells + 2 uM doxorubicin) was -1.33% (inactive). Also, the inhibition is -4.13% (inactive) in experiment [5] and -3.82% (inactive) in experiment [6].
Regarding `O=C(O)CCn1c(=O)c2ccccc2c2ccccc2c1=O`, the viability in experiment [1] was 87% (inactive); in experiment [2], 109% (inactive); in experiment [3], 100% (inactive); in experiment [4] (setting [7]), 94.8%; in experiment [4] (setting [8]) it was 100%. Also, the differential viability (reversal) in experiment [4] (H69AR cells + 2 uM doxorubicin) is 5.16% (inactive). In addition, the inhibition is 0.14% (inactive) in experiment [5] and -8.06% (inactive) in experiment [6].
Regarding `COCCn1c(Sc2nc(C)cs2)nc2c1c(=O)[nH]c(=O)n2C`, the viability in experiment [1] is 85% (inactive); in experiment [2], 106% (inactive); in experiment [3], 101% (inactive); in experiment [4] (setting [7]), 96.6%; in experiment [4] (setting [8]) it was 101%. Further, the differential viability (reversal) in experiment [4] (H69AR cells + 2 uM doxorubicin) is 4.51% (inactive). For the same compound, the results for the inhibition in experiment [5] and in experiment [6] were -5.07% (inactive) and 3.45% (inactive), respectively.
On to `COc1ccc(NC(=O)CSc2ccccn2)cc1OC`, for which the viability in experiment [1] was 87% (inactive); in experiment [2], 97.3% (inactive); in experiment [3], 95.1% (inactive); in experiment [4] (setting [7]), 74.9%; in experiment [4] (setting [8]), 95.1%. For the same compound, the differential viability (reversal) in experiment [4] (H69AR cells + 2 uM doxorubicin) was 20.2% (inactive). Also, the inhibition in experiment [5] was 2% (inactive); in experiment [6] it was 1.82% (inactive).
Turning to `Cc1ccc(C)c(-n2nnnc2SCC(=O)NCCC2=CCCCC2)c1`, the viability in experiment [1] was 91% (inactive); in experiment [2], 73.5% (inactive); in experiment [3], 93.2% (inactive); in experiment [4] (setting [7]), 105%; in experiment [4] (setting [8]), 93.2%. Also, in experiment [4] (H69AR cells + 2 uM doxorubicin), the differential viability (reversal) is -11.3% (inactive). The inhibition is -4.66% (inactive) in experiment [5] and 2.36% (inactive) in experiment [6].
On to `COc1ccc(OC)c(NS(=O)(=O)Cc2ccccc2)c1`, for which the viability in experiment [1] is 63% (inactive); in experiment [2], 102% (inactive); in experiment [3], 97.5% (inactive); in experiment [4] (setting [7]), 112%; in experiment [4] (setting [8]), 97.5%. Moreover, in experiment [4] (H69AR cells + 2 uM doxorubicin), the differential viability (reversal) is -14.4% (inactive). Also, the inhibition was -7.81% (inactive) in experiment [5] and 1.64% (inactive) in experiment [6].
Turning to `O=C(CSc1nnc(-c2ccco2)n1CC1CCCO1)NC1CCCC1` (configuration not stated), the viability in experiment [1] is 116% (inactive); in experiment [2], 94.6% (inactive); in experiment [3] it was 94.3% (inactive); in experiment [4] (setting [7]), 86.8%; in experiment [4] (setting [8]), 94.3%. Also, the differential viability (reversal) in experiment [4] (H69AR cells + 2 uM doxorubicin) was 7.47% (inactive). Besides, the inhibition is -2% (inactive) in experiment [5] and -5.27% (inactive) in experiment [6].
As for `COc1ccc(NS(=O)(=O)c2ccc(N)cc2)nn1`, the viability in experiment [1] is 91% (inactive); in experiment [2], 100% (inactive); in experiment [3], 104% (inactive); in experiment [4] (setting [7]), 95.3%; in experiment [4] (setting [8]), 104%. Also, the differential viability (reversal) in experiment [4] (H69AR cells + 2 uM doxorubicin) is 8.44% (inactive). For the same compound, the inhibition in experiment [5] is -0.78% (inactive); in experiment [6], 0% (inactive).
For `CCOC(=O)Cc1csc(NC(=O)CSc2nnc(C3CC3)n2C)n1`, the viability is 95% (inactive) in experiment [1]; 107% (inactive) in experiment [2]; 97.9% (inactive) in experiment [3]; 91.5% in experiment [4] (setting [7]); 97.9% in experiment [4] (setting [8]). Moreover, the differential viability (reversal) in experiment [4] (H69AR cells + 2 uM doxorubicin) was 6.36% (inactive). Further, the figures for the inhibition in experiment [5] and in experiment [6] were -5.81% (inactive) and -3.82% (inactive), respectively.
Take `C=CCC1(O)C(=O)Nc2ccccc21` (configuration not stated): the viability in experiment [1] is 93% (inactive); in experiment [2], 108% (inactive); in experiment [3], 98.2% (inactive); in experiment [4] (setting [7]), 79.4%; in experiment [4] (setting [8]) it was 98.2%. In addition, the differential viability (reversal) in experiment [4] (H69AR cells + 2 uM doxorubicin) was 18.9% (inactive). Moreover, the inhibition in experiment [5] was -5.2% (inactive); in experiment [6], 1.82% (inactive).
In the case of `C[C@@H]1CCC[C@H](C)N1NC(=O)c1ccc(Cl)c(S(N)(=O)=O)c1`, the viability in experiment [1] was 100% (inactive); in experiment [2] it was 88.5% (inactive); in experiment [3], 99.7% (inactive); in experiment [4] (setting [7]) it was 91.8%; in experiment [4] (setting [8]), 99.7%. Moreover, the differential viability (reversal) in experiment [4] (H69AR cells + 2 uM doxorubicin) was 7.9% (inactive). Moreover, the results for the inhibition in experiment [5] and in experiment [6] were 0.39% (inactive) and -6.5% (inactive), respectively.
Turning to `Cc1cc(NC(=O)CSc2nc(C3CC3)nc3sc4c(c23)CCC(C)C4)no1` (configuration not stated), the viability was 90% (inactive) in experiment [1]; 108% (inactive) in experiment [2]; 102% (inactive) in experiment [3]; 86.4% in experiment [4] (setting [7]); 102% in experiment [4] (setting [8]). For the same compound, the differential viability (reversal) in experiment [4] (H69AR cells + 2 uM doxorubicin) is 15.6% (inactive). In addition, the inhibition in experiment [5] was -5.2% (inactive); in experiment [6] it was -0.18% (inactive).
On to `COc1cc([C@@H]2[C@H]3CN(C)CC=C3C(C#N)=C(N)C2(C#N)C#N)cc2c1OCO2`, for which the viability in experiment [1] is 101% (inactive); in experiment [2], 93.1% (inactive); in experiment [3] it was 89.8% (inactive); in experiment [4] (setting [7]) it was 94.8%; in experiment [4] (setting [8]), 89.8%. In experiment [4] (H69AR cells + 2 uM doxorubicin), the differential viability (reversal) was -5.09% (inactive). Moreover, the inhibition in experiment [5] was -2.19% (inactive); in experiment [6], 0.18% (inactive).
Consider `Cc1nnc(SCc2ccccc2F)n1NCc1cccs1`, for which the viability in experiment [1] is 100% (inactive); in experiment [2], 93.6% (inactive); in experiment [3] it was 89% (inactive); in experiment [4] (setting [7]), 89.7%; in experiment [4] (setting [8]), 89%. Besides, the differential viability (reversal) in experiment [4] (H69AR cells + 2 uM doxorubicin) was -0.635% (inactive). Further, the inhibition in experiment [5] is -6.85% (inactive); in experiment [6] it was 5% (inactive).
For the compound `COc1cccc(NC(=O)C2C3C=CC4(O3)C2C(=O)N(C(C)C)C4C(=O)NC2CCCCC2C)c1` (configuration not stated), the viability in experiment [1] was 111% (inactive); in experiment [2], 105% (inactive); in experiment [3], 96.9% (inactive); in experiment [4] (setting [7]), 88.1%; in experiment [4] (setting [8]), 96.9%. Also, the differential viability (reversal) in experiment [4] (H69AR cells + 2 uM doxorubicin) is 8.79% (inactive). The inhibition in experiment [5] is 0.26% (inactive); in experiment [6], -4.92% (inactive).
